One experiment relates to Escherichia coli. The experiment in a line: Antibacterial activity against Escherichia coli at 50 uL/well by well diffusion assay. Format: functional. A digest of the protocol: (§1)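 Bauer-type diffusion assay. Test compounds were at 2% in DMSO. The read-out was the diameter (mm) of the inhibition zone, with chloramphenicol as the reference agent.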
Background: Agar diffusion results depend on both activity and mobility in agar.

In another experiment the test system is Micrococcus luteus. The experiment in a line: Antibacterial activity against Micrococcus luteus at 50 uL/well by well diffusion assay. Format: functional. A digest of the protocol: as §1
The subject of a further experiment is Trichophyton rubrum. The experiment in a line: Antifungal activity against Trichophyton rubrum at 50 uL/well by well diffusion assay. The class given is functional. A digest of the protocol:
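Agar discs (10 mm) carrying spores and hyphae were shaken in sterile distilled water. 1 mL of the spore suspension was plated and mixed with 15 mL molten SDA, then left to set. Compounds were at 2% in DMSO, applied per Bauer's diffusion method. The read-out was the inhibition zone (mm).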

The subject of the next experiment is Aspergillus niger. Put plainly: Antifungal activity against Aspergillus niger at 2% by disc diffusion assay.
In the next experiment the test system is Fusarium oxysporum. The experiment in a line: Antifungal activity against Fusarium oxysporum at 2% by disc diffusion assay.
Another experiment has as its system Aspergillus flavus. Put plainly: Antifungal activity against Aspergillus flavus at 2% by disc diffusion assay.
The test system of the next experiment is Geotrichum candidum. Put plainly: Antifungal activity against Geotrichum candidum at 2% by disc diffusion assay.
The next experiment has as its system Candida albicans. Put plainly: Antifungal activity against Candida albicans at 200 ug/disc by disc diffusion assay.
The test system of experiment [1] is Scopulariopsis brevicaulis. The experiment in a line: Antifungal activity against Scopulariopsis brevicaulis at 2% by disc diffusion assay.
The subject of another experiment is Bacillus cereus. Put plainly: Antibacterial activity against Bacillus cereus at 200 ug/disc by disc diffusion assay.
The next experiment relates to Serratia marcescens. The experiment in a line: Antibacterial activity against Serratia marcescens at 200 ug/disc by disc diffusion assay.
The test system of another experiment is Staphylococcus aureus. The experiment in a line: Antibacterial activity against Staphylococcus aureus at 200 ug/disc by disc diffusion assay.
For a further experiment, the system named is Pseudomonas aeruginosa. The experiment in a line: Antibacterial activity against Pseudomonas aeruginosa at 200 ug/disc by disc diffusion assay.

Consider `N#Cc1c2c(c3nncn3c1SCC(N)=O)CCCC2`, for which the “diameter of the inhibition zone (DIZ)” value in the experiment on Escherichia coli amounted to 12 mm; with Micrococcus luteus, 0 mm; in the experiment with Trichophyton rubrum it was 0 mm; in the experiment with Aspergillus niger it was 0 mm; in the experiment on Fusarium oxysporum it was 0 mm; in the experiment with Aspergillus flavus it was 0 mm. The “diameter of the inhibition zone (DIZ)” value in the experiment with Geotrichum candidum came out at 0 mm; in the experiment on Candida albicans it was 0 mm; in experiment [1], 0 mm; with Bacillus cereus it was 13 mm; with Serratia marcescens, 0 mm; in the experiment on Staphylococcus aureus, 8 mm. In addition, in the experiment with Pseudomonas aeruginosa, the “diameter of the inhibition zone (DIZ)” value was 0 mm.

With `CCOC(=O)CSc1nc(-n2nc(C)cc2C)c2c(c1C#N)CCCC2`, the “diameter of the inhibition zone (DIZ)” value in the experiment with Escherichia coli is listed as 10 mm; with Micrococcus luteus, 0 mm; with Trichophyton rubrum, 0 mm; with Aspergillus niger, 0 mm; with Fusarium oxysporum it was 0 mm; in the experiment on Aspergillus flavus, 0 mm. Further, the “diameter of the inhibition zone (DIZ)” value with Geotrichum candidum was 10 mm; in the experiment with Candida albicans, 0 mm; in experiment [1] it was 0 mm; in the experiment with Bacillus cereus it was 0 mm; in the experiment with Serratia marcescens, 10 mm; in the experiment with Staphylococcus aureus it was 7 mm. Besides, the “diameter of the inhibition zone (DIZ)” value in the experiment on Pseudomonas aeruginosa was found to be 0 mm.

For `Cc1cc(C)n(-c2nc(SCC(=O)c3ccccc3)c(C#N)c3c2CCCC3)n1`, the “diameter of the inhibition zone (DIZ)” value with Escherichia coli, in the experiment on Micrococcus luteus, in the experiment with Trichophyton rubrum, with Aspergillus niger, in the experiment on Fusarium oxysporum and with Aspergillus flavus was 0 mm in each case. In addition, the “diameter of the inhibition zone (DIZ)” value was 0 mm with Geotrichum candidum; 0 mm in the experiment with Candida albicans; 0 mm in experiment [1]; 0 mm in the experiment with Bacillus cereus; 0 mm in the experiment on Serratia marcescens; 10 mm with Staphylococcus aureus. Moreover, in the experiment with Pseudomonas aeruginosa, the “diameter of the inhibition zone (DIZ)” value is recorded as 0 mm.

Turning to `N#CCSc1nc(NN)c2c(c1C#N)CCCC2`, the “diameter of the inhibition zone (DIZ)” value in the experiment on Escherichia coli, with Micrococcus luteus, with Trichophyton rubrum, in the experiment with Aspergillus niger, with Fusarium oxysporum and in the experiment on Aspergillus flavus was 0 mm each time. For the same compound, the “diameter of the inhibition zone (DIZ)” value stood at 0 mm in the experiment with Geotrichum candidum; 10 mm in the experiment with Candida albicans; 0 mm in [1]; 0 mm in the experiment with Bacillus cereus; 10 mm with Serratia marcescens; 8 mm in the experiment on Staphylococcus aureus. The “diameter of the inhibition zone (DIZ)” value with Pseudomonas aeruginosa was 0 mm.
